The list is not random: actives were taken first. Their share in the collection is about 1.9%.
M5 ag = human M5 muscarinic receptor agonists, primary screen, CHO-K1 cells, Fluo-8 calcium fluorescence; activation, % at 3 µM; Muscarinic acetylcholine receptor M5 (Homo sapiens), P08912; 360,000 compounds, 0.19% hits; CHO-K1 hM5 cells; 0% DMSO wells, 100% maximal acetylcholine response;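 active = activation above the run's mean over test compounds plus 3 SD, cut at about 23% in these data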;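 note: signal is peak over basal fluorescence ratio across the kinetic read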
Target sequence (P08912 whole entry, looked up): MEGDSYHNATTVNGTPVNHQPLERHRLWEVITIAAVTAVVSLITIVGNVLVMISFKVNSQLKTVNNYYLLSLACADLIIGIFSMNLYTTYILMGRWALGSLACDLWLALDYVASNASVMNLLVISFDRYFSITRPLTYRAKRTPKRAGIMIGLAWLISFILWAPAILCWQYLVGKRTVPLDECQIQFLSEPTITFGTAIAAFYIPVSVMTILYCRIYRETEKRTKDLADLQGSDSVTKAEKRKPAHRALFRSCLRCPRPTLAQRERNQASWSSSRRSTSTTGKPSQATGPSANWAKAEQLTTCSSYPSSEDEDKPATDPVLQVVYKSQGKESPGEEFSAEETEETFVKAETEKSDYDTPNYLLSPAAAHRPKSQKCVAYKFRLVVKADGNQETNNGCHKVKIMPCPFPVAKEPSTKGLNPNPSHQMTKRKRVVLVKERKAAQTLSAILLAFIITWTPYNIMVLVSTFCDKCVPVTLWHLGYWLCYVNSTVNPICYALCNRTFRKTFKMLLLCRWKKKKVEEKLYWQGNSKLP
CHRM4 antagonist = human M4 muscarinic receptor antagonists, primary screen, CHO cells, Fluo-8 calcium fluorescence. Muscarinic acetylcholine receptor M4 (Homo sapiens), P08173. CHO-hM4 cells, ACh EC80. inhibition, % at 3 µM. 360,000 compounds, 0.73% hits;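 active = inhibition above its plate's cutoff, the mean inhibition of sample wells plus 3 SD, cut at about 27% in these data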;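 note: 0% = acetylcholine EC80 with DMSO and 100% = DMSO without agonist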
CHRM5 PAM = human M5 muscarinic receptor positive allosteric modulators, primary screen, CHO-K1 cells, Fluo-8 calcium fluorescence. Muscarinic acetylcholine receptor M5 (Homo sapiens), P08912. CHO-K1 hM5, ACh EC20 PAM; 0% = ACh EC20, 100% = ACh EC100. activation, % at 3 µM. 360,000 compounds, 0.3% hits;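 active = activation above the run cutoff, the mean activation of all test compounds plus 3 SD, cut at about 18% in these data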
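Probe or stimulus: acetylcholine, EC20 level; Assay system: human M5 receptor in CHO-K1 cells; Schedule: compound preincubation 140 s before EC20 acetylcholine addition; Technique: intracellular calcium via Fluo-8 fluorescence; Dosing: single-point, 3 µM nominal; Read-out basis: percent activation from peak-over-basal fluorescence ratio, scaled EC20-to-EC100 acetylcholine; Repeats: one well per compound, no replicates.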
M5 antag = human M5 muscarinic receptor antagonists, primary screen, CHO cells, Fluo-8 calcium fluorescence; CHO-hM5 cells, ACh EC80; inhibition, % at 3 µM; 360,000 compounds, 0.59% hits;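 active = inhibition above a per-plate cutoff, the mean of that plate's test compounds plus 3 SD, cut at about 27% in these data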;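 note: 0% = acetylcholine EC80 with DMSO and 100% = DMSO without agonist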
CHRM4 PAM = human M4 muscarinic receptor positive allosteric modulators, primary screen, CHO-K1 cells, Fluo-8 calcium fluorescence; Muscarinic acetylcholine receptor M4 (Homo sapiens), P08173; CHO-K1 hM4/Gqi5, ACh EC20; 0% = ACh EC20, 100% = maximal ACh; activation, % at 3 µM; 360,000 compounds, 0.4% hits;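 active = activation above its plate's cutoff, the mean activation of sample wells plus 3 SD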
M4 ag = human M4 muscarinic receptor agonists, primary screen, CHO-K1 cells, Fluo-8 calcium fluorescence; Muscarinic acetylcholine receptor M4 (Homo sapiens), P08173; CHO-K1 hM4/Gqi5; vehicle 0%, full acetylcholine response 100%; activation, % at 3 µM; 360,000 compounds, 0.14% hits; AID 624127, 2012;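 active = activation above the run mean over all test wells plus 3 SD, cut at about 32% in these data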;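 note: peak over basal fluorescence ratio per well then scaled between controls; 0% = DMSO wells and 100% = acetylcholine at EC100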
An asterisk follows results filed as active.

SMILES	M5 ag	CHRM4 antagonist	CHRM5 PAM	M5 antag	CHRM4 PAM	M4 ag
O=[N+]([O-])c1ccc(NC(=S)NCCc2ccc(Cl)cc2)cc1	3	25	-17	27*	-19	7
O=C(O)c1ccccc1NS(=O)(=O)c1ccc(NN=Cc2ccccc2F)c([N+](=O)[O-])c1	1	-19	10	-6	24*	-1
Cc1cc(C)[n+](-c2ccc(C(C)C)cc2)c2[nH]c(=O)[nH]c(=O)c12	-7	41*	-9	-1	-33	0
CC(Nc1ncnc2sccc12)c1ccccc1 (stereo unspecified)	6	14	-12	33*	-4	13
O=C(NCc1ccc2c(c1)OCO2)c1nnc(Cc2ccc(F)cc2)o1	0	-5	-5	-3	9	2
CCn1nc(NC(=O)c2cccs2)c2cc3ccccc3nc21	0	-4	-14	-3	-10	11
O=C1CCCC(O)=C1N=Nc1cccc(C(=O)O)c1	-6	-2	-7	-9	20*	3
CCOC(=O)c1c(-c2ccccc2)csc1NC(=O)/C(C#N)=C\c1ccc(O)c(OC)c1	31*	1	12	17	1	3
Cc1ccccc1C[n+]1cccc2ccccc21	-13	18	-7	9	-3	0
Cc1c(C(=O)NCc2ccc([N+](=O)[O-])cc2)sc(=O)n1Cc1ccc2c(c1)OCO2	25*	5	-13	8	-10	21
Cc1ccccc1Nc1nccc(N(C)C)c1C#N	-1	4	-9	18	-8	11
Cc1nnc(SCC(=O)N(C)c2ccccc2)n1-n1cccc1	3	-5	0	5	14	2
Cc1ccc(NC(=O)C2CCN(S(=O)(=O)c3ccc4c(c3)NC(=O)C(C)S4)CC2)cc1C (stereo unspecified)	-3	20	-13	36*	-14	14
Cc1ccc(NC(=O)COC(=O)CN2CCSC2=O)cc1Cl	6	-20	1	1	11	4
CCOc1ccc(CCNS(=O)(=O)c2c(C)nc3scc(C)n3c2=O)cc1OCC	-2	-3	13	0	2	0
COc1ccc(N(CC(=O)Nc2c(C)n(C)n(-c3ccccc3)c2=O)S(=O)(=O)c2ccc(F)cc2)cc1	-1	-8	21*	11	22*	4
CCCCCCCC[n+]1cccc(C(=O)N(CC)CC)c1	-8	-1	-1	-1	-9	1
COc1ccc2c(C)c(CCC(=O)NCCCN3CCCC3=O)c(=O)oc2c1C	3	-15	1	2	7	1
Cc1c(-n2cc(C(=O)c3cc(F)ccc3O)cc(C#N)c2=O)c(=O)n(-c2ccccc2)n1C	2	-4	1	0	1	3
CCc1ccc2c(c1)cc(CN(C(=S)Nc1ccccc1)C1CC1)c1nnnn12	-2	-15	3	4	32*	0
CC(C(=O)Nc1sc2c(c1C(=O)NCC1CCCO1)CCC2)N1C(=O)c2ccccc2C1=O (stereo unspecified)	0	4	8	-9	-2	0
COc1ccc(NC(=O)CC2C(=O)N(CCc3ccccc3)C(=S)N2Cc2cccnc2)cc1 (stereo unspecified)	6	27*	-6	10	-10	16
COc1ccc(Oc2cn[nH]c2-c2ccc(O)cc2O)cc1	6	11	2	0	13	6
OC(CC#CCN1CCCCC1)(c1ccccc1)c1ccccc1	-19	44*	-30	26	-18	2
CC(=O)c1ccc(C(=O)N2CCCC(CO)(Cc3ccccc3C)C2)s1 (stereo unspecified)	-5	1	-7	12	-8	4
CCOC(=O)C1CCCN(C(=S)Nc2ccc(C)cc2C)C1 (stereo unspecified)	36*	4	-6	10	10	2
CCOc1ccccc1NC(=O)NC1CC2CCCC(C1)N2Cc1nnnn1CCc1ccccc1 (stereo unspecified)	-4	42*	-5	-9	-11	-1

Screening data from PubChem BioAssay.
